Test results taken from publication PMC9426946 (Biochimica et biophysica acta. Proteins and proteomics, 2022).

B1: β-casein: bovine β-casein, protein substrate (protein, UniProt P02666 16-224, looked up)
Beta-casein: RELEELNVPGEIVESLSSSEESITRINKKIEKFQSEEQQQTEDELQDKIHPFAQTQSLVYPFPGPIPNSLPQNIPPLTQTPVVVPPFLQPEVMGVSKVKEAMAPKHKEMPFPKYPVEPFTESQSLTLTDVENLHLPLPLLQSWMHQPHQPLPPTVMFPPQSVLSLSQSKVLPVPQKAVPYPQRDMPIQAFLLYQEPVLGPVRGPFPIIV

Assays:
CTRB2 [1] = molecular target: T1, CTRB2 (Homo sapiens, UniProt Q6GPI1, Y164H); test: Michaelis-Menten kinetics on p-nitroanilide peptide substrates; assay type: biochemical; settings: for kcat/KM, CTRB2 / kcat, CTRB2 / Km: 0.1 M Tris-HCl pH 8.0, 1 mM CaCl2, 0.05% Tween-20; for kcat, CTRB2 / Km: average of two independent measurements; for Km: read-out: KM, CTRB2
Outline: (§1)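 Suc- and H-Ala-Ala-Pro-Phe-pNA were used at 8–1050 µM, from DMSO stocks calibrated by complete chymotryptic hydrolysis. Reactions were started by adding enzyme to 1 or 5 nM final. p-Nitroaniline release was followed at 410 nm for 3–5 min (ε 8,800 M-1cm-1), with rates taken from linear portions. KM and Vmax came from hyperbolic fits, averaging two independent measurements. Human enzymes were recombinant Y164H forms, ecotin-titrated.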

bCTRA = bCTRA (Bos taurus, UniProt P00766); test: as above; assay type: biochemical, bovine; settings: for kcat/KM, bCTRA / kcat, bCTRA / Km: 0.1 M Tris-HCl pH 8.0, 1 mM CaCl2, 0.05% Tween-20; for kcat, bCTRA / Km: average of two independent measurements; for Km: read-out: KM, bCTRA
Outline: as §1

CTRB1 D236R = CTRB1 D236R (Homo sapiens, UniProt P17538, D236R/Y164H); test: as above; assay type: biochemical; settings: for kcat/KM, CTRB1 D236R / kcat, CTRB1 D236R / Km: 0.1 M Tris-HCl pH 8.0, 1 mM CaCl2, 0.05% Tween-20; for kcat, CTRB1 D236R / Km: average of two independent measurements; for Km: read-out: KM, CTRB1 D236R
Outline: as §1

CTRB1 = CTRB1 (Homo sapiens, UniProt P17538, Y164H); test: as above; assay type: biochemical; settings: for kcat/KM, CTRB1 / Km: 0.1 M Tris-HCl pH 8.0, 1 mM CaCl2, 0.05% Tween-20; for Km: read-out: KM, CTRB1, average of two independent measurements
Outline: as §1

CTRB1 S242T = CTRB1 S242T (Homo sapiens, UniProt P17538, S242T/Y164H); test: as above; assay type: biochemical; settings: 0.1 M Tris-HCl pH 8.0, 1 mM CaCl2, 0.05% Tween-20; for kcat, CTRB1 S242T / Km: average of two independent measurements; for Km: read-out: KM, CTRB1 S242T
Outline: as §1

[2] = molecular target: chymotrypsin B1 (Homo sapiens) (UniProt P17538); settings: cited from earlier work
human CTRB2 = settings: read-out: KD on human CTRB2; prior observations; cited from earlier work
CTRB2 [3] = molecular target: T1, CTRB2; test: Casein digestion by chymotrypsins; assay type: biochemical; settings: 0.2 mg/mL β-casein, 5 nM enzyme, 0.1 M Tris-HCl pH 8.0, 1 mM CaCl2, 37°C; SDS-PAGE densitometry, two experiments
[4] = relative to Suc-Ala-Ala-Pro-Phe-p-nitroanilide

Sequence of CTRB1 (P17538 19-263 Y164H): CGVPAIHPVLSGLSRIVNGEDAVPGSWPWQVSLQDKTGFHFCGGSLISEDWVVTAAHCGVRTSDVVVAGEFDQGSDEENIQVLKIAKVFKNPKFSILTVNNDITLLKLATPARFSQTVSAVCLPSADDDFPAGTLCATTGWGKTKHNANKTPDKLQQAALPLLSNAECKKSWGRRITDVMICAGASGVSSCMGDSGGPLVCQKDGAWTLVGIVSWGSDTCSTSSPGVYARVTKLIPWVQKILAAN
Sequence of CTRB1 D236R (P17538 19-263 Y164H/D236R): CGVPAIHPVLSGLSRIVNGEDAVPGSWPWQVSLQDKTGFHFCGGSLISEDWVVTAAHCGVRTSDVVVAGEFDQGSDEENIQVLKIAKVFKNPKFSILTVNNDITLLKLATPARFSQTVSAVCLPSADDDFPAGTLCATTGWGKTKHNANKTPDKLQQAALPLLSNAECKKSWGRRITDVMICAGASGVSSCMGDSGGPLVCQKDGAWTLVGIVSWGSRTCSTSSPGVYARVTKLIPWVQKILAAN
T1 sequence (Q6GPI1 19-263 Y164H): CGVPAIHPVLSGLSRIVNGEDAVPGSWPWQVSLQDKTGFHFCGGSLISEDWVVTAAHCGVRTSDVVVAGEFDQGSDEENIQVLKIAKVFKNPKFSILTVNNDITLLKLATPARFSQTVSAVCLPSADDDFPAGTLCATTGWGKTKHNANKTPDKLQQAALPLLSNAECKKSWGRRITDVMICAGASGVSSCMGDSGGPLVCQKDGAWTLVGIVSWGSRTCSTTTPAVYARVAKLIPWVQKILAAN
Sequence of CTRB1 S242T (P17538 19-263 Y164H/S242T): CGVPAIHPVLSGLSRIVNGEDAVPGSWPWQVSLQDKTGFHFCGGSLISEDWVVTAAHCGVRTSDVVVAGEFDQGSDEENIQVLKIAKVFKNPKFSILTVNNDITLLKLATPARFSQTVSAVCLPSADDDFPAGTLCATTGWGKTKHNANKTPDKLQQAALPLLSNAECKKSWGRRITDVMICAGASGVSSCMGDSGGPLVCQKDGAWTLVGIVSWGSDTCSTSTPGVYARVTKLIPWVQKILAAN
Sequence of chymotrypsin B1 (Homo sapiens) (P17538 34-164, chain 2 of 2): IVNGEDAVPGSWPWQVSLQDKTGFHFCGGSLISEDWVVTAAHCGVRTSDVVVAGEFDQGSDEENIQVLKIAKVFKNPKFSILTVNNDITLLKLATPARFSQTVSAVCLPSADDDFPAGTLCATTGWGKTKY
Sequence of chymotrypsin B1 (Homo sapiens) (P17538 167-263, chain 3 of 2): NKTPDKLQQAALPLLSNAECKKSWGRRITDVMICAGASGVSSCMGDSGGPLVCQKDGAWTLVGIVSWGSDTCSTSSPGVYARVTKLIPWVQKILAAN

Molecule	kcat/KM, CTRB2 (CTRB2 [1])	kcat, CTRB2 (CTRB2 [1])	Km (CTRB2 [1])	kcat/KM, bCTRA (bCTRA)	kcat, bCTRA (bCTRA)	Km (bCTRA)	kcat/KM, CTRB1 D236R (CTRB1 D236R)	kcat, CTRB1 D236R (CTRB1 D236R)	Km (CTRB1 D236R)	kcat/KM, CTRB1 (CTRB1)	Km (CTRB1)	kcat/KM, CTRB1 S242T (CTRB1 S242T)	kcat, CTRB1 S242T (CTRB1 S242T)	Km (CTRB1 S242T)	other results
H-Ala-Ala-Pro-Phe-p-nitroanilide [H-AAPF-pNA]	36000 M⁻¹ s⁻¹	10.9 s⁻¹	304 µM	55000 M⁻¹ s⁻¹	20.3 s⁻¹	371 µM	45000 M⁻¹ s⁻¹	9.64 s⁻¹	214 µM	40000 M⁻¹ s⁻¹	575 µM	39000 M⁻¹ s⁻¹	21.3 s⁻¹	550 µM	reduction in kcat/KM on removal of the Suc group, CTRB2 (CTRB2 [1]; [4]): 36 fold; reduction in kcat/KM on removal of the Suc group, CTRB1 (CTRB1; [4]): 4 fold
SGPI-2 (from UniProt O46162)	–	–	–	–	–	–	–	–	–	–	–	–	–	–	Kd [2]: 1.1 nM
Schistocerca gregaria proteinase inhibitor 2 [wild-type SGPI-2]	–	–	–	–	–	–	–	–	–	–	–	–	–	–	Kd (human CTRB2): 0.16 nM
Suc-Ala-Ala-Pro-Phe-p-nitroanilide [Suc-AAPF-pNA]	1.3e+06 M⁻¹ s⁻¹	26.1 s⁻¹	20.4 µM	790000 M⁻¹ s⁻¹	36.9 s⁻¹	46.6 µM	2e+06 M⁻¹ s⁻¹	36.0 s⁻¹	17.9 µM	160000 M⁻¹ s⁻¹	219 µM	180000 M⁻¹ s⁻¹	38.4 s⁻¹	220 µM	kcat/KM of CTRB2 relative to CTRB1 (CTRB2 [1]; more efficient than CTRB1): 8.1 fold; kcat/KM of bCTRA relative to CTRB1 (bCTRA; more efficient than CTRB1): 5 fold; kcat/KM of CTRB1 D236R relative to CTRB1 (CTRB1 D236R; more efficient than CTRB1): 12.5 fold
B1	–	–	–	–	–	–	–	–	–	–	–	–	–	–	digestion activity of CTRB2 relative to CTRB1 (CTRB2 [3]): 2.3 fold
